From PubChem
In the library only some 4.9% were active in any assay of this set; here they are far more common.
STAT1 blocker: STAT1 signaling inhibitors, primary screen, cell-based, HTS, luciferase reporter | actives 0.35% (n = 200,000) | NIH 3T3 STAT1-luciferase reporter, IFN-gamma, luminescence | AID 920, 2007 | inhibition, % at 5.5 µM;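 active = inhibition above a set limit, the mean inhibition across all tested compounds plus 3 SD, cut at about 34% in these data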
NF-kB neuron act: activators of NF-kB expression in neurons, primary screen, cell-based, HTS | human neuronal cells, NF-kB reporter expression; hits give high values | fold change at 12.5 µM | actives 1.6% (n = 190,000) | AID 1239, 2008; in the data active = fold change above about 3.3
STAT3 blocker: IL-6 driven STAT3 reporter inhibitors, primary screen, U3A cells, luciferase, luminescence, MLSCN library. IL-6 STAT3-luciferase reporter; host cell line lacks STAT1. inhibition, % at 5.5 µM. actives 0.89% (n = 190,000). AID 862, 2007;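 active = inhibition above the mean inhibition across all screened compounds plus 3 SD, cut at about 44% in these data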
APP 5'UTR act: activators of APP 5'UTR luciferase reporter, primary screen, SH-SY5Y cells | activation, % at 2 µM | SH-SY5Y APP 5'UTR luciferase reporter, luminescence; zero percent = DMSO vehicle wells | actives 1% (n = 190,000);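 active = activation above a set limit, based on mean plus 3 SD of controls, cut at about 140% in these data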
STAT3 activator: IL-6 driven STAT3 reporter potentiators, primary screen, U3A cells, luciferase, luminescence, MLSCN library. IL-6 STAT3-luciferase reporter; 100% = signal with IL-6 EC80 alone. activation (% of control), % at 5.6 µM. actives 0.91% (n = 190,000);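 active = activation above the screen-wide mean of compound activation plus 3 SD, cut at about 130% in these data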
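Detection: reporter luminescence signal / Assay system: STAT1-lacking human U3A cells, STAT3 luciferase reporter / Incubation: compound pre-incubation 1 h before IL-6, then 6 h stimulation at 37 °C / Control set: IL-6-only high control / Read-out: % activation relative to IL-6 control / Probe or stimulus: Interleukin-6, 33 ng/mL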
STAT1 activator: STAT1 signaling activators, primary screen, cell-based, HTS, luciferase reporter; AID 932, 2007; NIH 3T3 STAT1-luciferase reporter, IFN-gamma, luminescence; 100% = IFN-gamma alone, no compound; actives 2.6% (n = 200,000); activation (% of control), % at 5.5 µM;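 active = activation above the screen-wide mean activation plus 3 SD, cut at about 130% in these data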
Each line names hits and unclear results; the compound was inactive in the other large screens.

CCCCCCOC(=O)Sc1nc2ccccc2o1	NF-kB neuron act 4.1
Cc1ccc(C(=O)OCC(=O)c2c[nH]c3ccccc23)cc1	STAT3 activator 133.0
COc1ccc(/C=N/NC(=O)c2nc(-c3ccccc3)cc(-c3ccccc3)n2)cc1O	STAT1 activator 130.8
O=C(CSc1nnc(-c2cccc(Cl)c2)o1)Nc1ccc2c(c1)OCCO2	APP 5'UTR act 159
CCOC(=O)c1cc(-c2ccccc2)sc1N	STAT1 activator 135.1
Cc1nc(NC(=O)c2ccc(Br)s2)sc1C(=O)N(C)C	STAT1 activator 138.2
O=C(OCc1nc2ccccc2s1)c1ccco1	STAT1 activator 143
Cc1cc(NC(=O)c2ccc([N+](=O)[O-])o2)ccc1NC(=O)c1ccco1	NF-kB neuron act 5.09
Fc1ccc2c(c1)C(c1ccncc1)=NNC(c1cccnc1)=N2	none
Cn1nc(CC(=O)NCc2ccc(C(F)(F)F)cc2)c2ccccc2c1=O	none
CC(C)(C)c1ccc(/C=N/Nc2cccc(C(=O)O)c2)cc1	STAT1 blocker 38, NF-kB neuron act 6.9, STAT3 blocker 46
CCOc1ccc(-n2c(=S)sc3c(=O)[nH]c(SCC(=O)C(C)(C)C)nc32)cc1	none
Cc1cccc2c1[nH]c1nc(N/N=C\c3ccco3)nnc12	none
COc1ccc(C2=C(Nc3ccc(C)cc3)c3ccccc3C2=O)cc1	none
Fc1ccccc1CSc1ccc(-c2ccco2)nn1	NF-kB neuron act 4.94
CCc1ccc(C2c3[nH]c4ccccc4c3CCN2C(=O)c2cc(C)nn2C)cc1 (configuration not stated)	STAT3 activator 133
O=C(O/N=C(\c1ccccc1)c1ccccn1)c1ccc(Cl)c(Cl)c1	none
COc1ccc(-c2nc3nc(N)nn3cc2C)cc1F	none
Cc1cc(C)c(C#N)c(SCc2nc3ccccc3c(=O)[nH]2)n1	APP 5'UTR act 152.7
Cc1ccc(C(=O)c2cc3ccccc3o2)cc1C	NF-kB neuron act 3.7, STAT1 activator 136
CC1CCN(c2nc(-c3cccnc3)nc3scc(-c4ccccc4)c23)CC1	none
CCN(CC)c1ccc(NC(=O)c2cccnc2)c(C)c1	none
Cc1ccc(C2(c3noc(CN(C)Cc4cccnc4)n3)CCCC2)cc1	none
NC1=NC(=O)/C(=C\C=C\c2ccccc2)S1	STAT1 activator 134.3
O=C(Nc1ncccn1)c1ccc([N+](=O)[O-])o1	none
OC1(c2cccc(C(F)(F)F)c2)CCN(c2ncnc3c2[nH]c2ccccc23)CC1	none
Cc1c(C2C(C#N)=C(N)N(c3cccc([N+](=O)[O-])c3)C3=C2C(=O)CCC3)cnn1C (configuration not stated)	none
CCCCN(C)C(=O)c1nc2ccccn2c1CN1CCN(C(=O)c2cccs2)CC1	none
CCOC(=O)Cc1csc(NC(=O)c2c(-c3ccccc3)noc2C)n1	none
O=C(/C=C\c1ccc(-c2cccc([N+](=O)[O-])c2)o1)N1CCOCC1	STAT1 activator 129
O=C(CC(Nc1ccccc1)c1ccc(F)cc1)c1ccccc1 (configuration not stated)	none
COc1ccc(C2=Nn3c(nnc3-c3ccccc3)SC2)cc1OC	STAT3 activator 134
C=CCOc1ccccc1CNc1cccc(F)c1	none
Nc1c(-c2ccccc2)cnn1-c1ccc(C(=O)O)cc1	NF-kB neuron act 5.7, APP 5'UTR act 138, STAT1 activator 133
COc1cc(C(=O)Nc2cc(C)ccn2)cc(OC)c1OC	none
CC(=O)c1cccc(NC(=O)c2ccc(-c3ccccc3[N+](=O)[O-])o2)c1	NF-kB neuron act 4
COc1ccc(N2CC(C(=O)OC(C)C(=O)c3ccccc3)CC2=O)cc1 (configuration not stated)	none
Cc1oc(-c2ccccc2)nc1CC(=O)O	none
CCCn1c(C)cc(C(=O)Cn2nnc3ccccc3c2=O)c1C	NF-kB neuron act 4.7, APP 5'UTR act 159
Fc1ccc(-c2csc(N3CCC(c4ccccc4)C3)n2)cc1 (configuration not stated)	NF-kB neuron act 3.9, STAT1 activator 147
